In PubChem BioAssay AID651708 (Sanford-Burnham Center for Chemical Genomics, 2012):
pIC50: −log10 of the molar value. Calls of active or inactive are those of the source.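 How the source made its calls: active means compound with IC50 above 30 µM at both the APJ and CCR6 off-target receptors, and at most 10 µM at CXCR6; inactive means the rest.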

Tests used:
Experiment in all cases: antagonism across CCR6, APJ and CXCR6 receptors, profiling panel, selectivity assay for CXCR6 antagonist project, cell-based, CHO-K1 PathHunter beta-arrestin, luminescence, set 3 (AID 651708)
[1] = molecular target: Apelin receptor (Homo sapiens) (UniProt P35414); conditions: antagonist mode, APJ; for IC50: mean of runs
Sequence of Apelin receptor (Homo sapiens) (P35414 whole entry, looked up): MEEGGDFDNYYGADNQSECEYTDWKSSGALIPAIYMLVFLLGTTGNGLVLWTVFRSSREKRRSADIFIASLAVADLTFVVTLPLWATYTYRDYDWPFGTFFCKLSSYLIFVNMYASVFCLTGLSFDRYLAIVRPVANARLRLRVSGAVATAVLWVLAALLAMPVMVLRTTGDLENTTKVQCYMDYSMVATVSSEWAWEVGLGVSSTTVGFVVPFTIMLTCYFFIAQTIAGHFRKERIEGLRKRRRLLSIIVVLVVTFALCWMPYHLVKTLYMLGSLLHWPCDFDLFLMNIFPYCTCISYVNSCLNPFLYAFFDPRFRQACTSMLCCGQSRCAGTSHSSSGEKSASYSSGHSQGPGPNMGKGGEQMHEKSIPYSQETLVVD
In short: (§1)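 Material – CHO-K1 PathHunter β-arrestin cell lines for APJ, CCR6 or CXCR6 · Probe or stimulus – APJ 10 nM Apelin-13, CCR6 14 nM CCL20, CXCR6 CXCL16 · Measured by – β-arrestin recruitment luminescence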

[2] = molecular target: C-X-C chemokine receptor type 6 (Homo sapiens) (UniProt O00574); conditions: antagonist mode
Sequence of C-X-C chemokine receptor type 6 (Homo sapiens) (O00574 whole entry, looked up): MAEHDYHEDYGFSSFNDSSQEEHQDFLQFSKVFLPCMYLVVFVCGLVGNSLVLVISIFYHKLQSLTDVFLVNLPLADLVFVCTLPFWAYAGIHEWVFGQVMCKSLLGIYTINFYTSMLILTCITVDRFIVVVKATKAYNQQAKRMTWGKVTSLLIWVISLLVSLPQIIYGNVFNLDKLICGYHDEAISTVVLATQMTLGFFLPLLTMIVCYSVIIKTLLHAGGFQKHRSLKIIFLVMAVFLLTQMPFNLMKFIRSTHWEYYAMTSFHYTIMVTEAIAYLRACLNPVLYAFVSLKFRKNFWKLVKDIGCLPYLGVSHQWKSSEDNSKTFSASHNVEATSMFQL
In short: as §1

[3] = molecular target: C-C chemokine receptor type 6 (Homo sapiens) (UniProt P51684); conditions: antagonist mode; for IC50: CCR6, mean of runs
Sequence of C-C chemokine receptor type 6 (Homo sapiens) (P51684 whole entry, looked up): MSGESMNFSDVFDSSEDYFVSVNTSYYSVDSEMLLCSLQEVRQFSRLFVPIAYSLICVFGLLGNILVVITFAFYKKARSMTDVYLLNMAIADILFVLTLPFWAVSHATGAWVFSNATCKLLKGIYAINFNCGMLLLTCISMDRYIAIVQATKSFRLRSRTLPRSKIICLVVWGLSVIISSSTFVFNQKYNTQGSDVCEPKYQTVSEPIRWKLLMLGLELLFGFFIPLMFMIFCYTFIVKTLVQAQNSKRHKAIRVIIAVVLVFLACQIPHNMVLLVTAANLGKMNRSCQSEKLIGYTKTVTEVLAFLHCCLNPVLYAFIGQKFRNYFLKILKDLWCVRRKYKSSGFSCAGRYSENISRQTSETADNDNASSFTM
In short: as §1

Compound	IC50 [1]	pIC50 ([1]; run 1)	pIC50 ([1]; run 2)	IC50 ([2]; CXCR6, mean of runs)	pIC50 ([2]; CXCR6, run 1)	pIC50 ([2]; CXCR6, run 2)	IC50 [3]	pIC50 ([3]; CCR6, run 1)	pIC50 ([3]; CCR6, run 2)	pIC50 ([2]; CXCR6, mean of runs)
COc1ccc(C(=O)NC2CC3CCCC(C2)N3CC(=O)Nc2ccc(Cl)cc2)cc1OC (configuration not stated)	> 79 µM (inactive)	< 4.10	< 4.10	> 79 µM (inactive)	< 4.10	< 4.10	> 79 µM (inactive)	< 4.10	< 4.10	–
COc1ccccc1NC(=O)CN1C2CCCC1CC(NC(=O)c1cc(OC)c(OC)c(OC)c1)C2 (configuration not stated)	–	< 4.10	4.60	–	5.74	5.68	> 79 µM (inactive)	< 4.10	< 4.10	5.71
COc1cc(C(=O)NC2CC3CCCC(C2)N3CC(=O)Nc2ccc(C)cc2)cc(OC)c1OC (configuration not stated)	> 79 µM (inactive)	< 4.10	< 4.10	–	5.27	5.22	> 79 µM (inactive)	< 4.10	< 4.10	5.24
COc1ccc(C(=O)NC2CC3CCCC(C2)N3CC(=O)Nc2ccc(C)cc2)cc1OC (configuration not stated)	> 79 µM (inactive)	< 4.10	< 4.10	> 79 µM (inactive)	< 4.10	< 4.10	> 79 µM (inactive)	< 4.10	< 4.10	–
COc1ccc(NC(=O)CN2C3CCCC2CC(NC(=O)c2cccc(OC)c2)C3)cc1 (configuration not stated)	> 79 µM (inactive)	< 4.10	< 4.10	> 79 µM (inactive)	< 4.10	< 4.10	> 79 µM (inactive)	< 4.10	< 4.10	–
COc1cc(OC)cc(C(=O)NC2CC3CCCC(C2)N3CC(=O)Nc2ccc(Cl)cc2)c1 (configuration not stated)	> 79 µM (inactive)	< 4.10	< 4.10	> 79 µM (inactive)	< 4.10	< 4.10	> 79 µM (inactive)	< 4.10	< 4.10	–
COc1cc(C(=O)NC2CC3CCCC(C2)N3CC(=O)Nc2ccc(F)cc2)cc(OC)c1OC (configuration not stated)	> 79 µM (inactive)	< 4.10	< 4.10	–	5.51	5.40	> 79 µM (inactive)	< 4.10	< 4.10	5.45
COc1cc(C(=O)NC2CC3CCCC(C2)N3CC(=O)Nc2ccc(Cl)cc2)cc(OC)c1OC (configuration not stated)	–	< 4.10	4.28	–	5.90	5.78	> 79 µM (inactive)	< 4.10	< 4.10	5.84
COc1ccc(C(=O)NC2CC3CCCC(C2)N3CC(=O)Nc2ccc(C)cc2)cc1 (configuration not stated)	> 79 µM (inactive)	< 4.10	< 4.10	> 79 µM (inactive)	< 4.10	< 4.10	> 79 µM (inactive)	< 4.10	< 4.10	–
COc1ccc(NC(=O)CN2C3CCCC2CC(NC(=O)c2ccc(OC)cc2)C3)cc1 (configuration not stated)	–	< 4.10	5.37	> 79 µM (inactive)	< 4.10	< 4.10	> 79 µM (inactive)	< 4.10	< 4.10	–
COc1cc(OC)cc(C(=O)NC2CC3CCCC(C2)N3CC(=O)Nc2ccc(C)cc2)c1 (configuration not stated)	> 79 µM (inactive)	< 4.10	< 4.10	> 79 µM (inactive)	< 4.10	< 4.10	> 79 µM (inactive)	< 4.10	< 4.10	–

Results, then the compound that gave them:

IC50 [1]	pIC50 ([1]; run 1)	pIC50 ([1]; run 2)	IC50 ([2]; CXCR6, mean of runs)	pIC50 ([2]; CXCR6, run 1)	pIC50 ([2]; CXCR6, run 2)	IC50 [3]	pIC50 ([3]; CCR6, run 1)	pIC50 ([3]; CCR6, run 2)	pIC50 ([2]; CXCR6, mean of runs)	Compound
> 79 µM (inactive)	< 4.10	< 4.10	> 79 µM (inactive)	< 4.10	< 4.10	> 79 µM (inactive)	< 4.10	< 4.10	–	COc1ccc(C(=O)NC2CC3CCCC(C2)N3CC(=O)Nc2ccccc2)cc1 (configuration not stated)
> 79 µM (inactive)	< 4.10	< 4.10	> 79 µM (inactive)	< 4.10	< 4.10	> 79 µM (inactive)	< 4.10	< 4.10	–	COc1cccc(C(=O)NC2CC3CCCC(C2)N3CC(=O)Nc2ccc(Cl)cc2)c1 (configuration not stated)
–	< 4.10	4.54	> 79 µM (inactive)	< 4.10	< 4.10	> 79 µM (inactive)	< 4.10	< 4.10	–	Cc1ccc(NC(=O)CN2C3CCCC2CC(NC(=O)c2ccc4c(c2)OCO4)C3)cc1 (configuration not stated)
–	< 4.10	5.93	> 79 µM (inactive)	< 4.10	< 4.10	> 79 µM (inactive)	< 4.10	< 4.10	–	COc1cccc(C(=O)NC2CC3CCCC(C2)N3CC(=O)Nc2ccc(C)cc2)c1 (configuration not stated)
> 79 µM (inactive)	< 4.10	< 4.10	> 79 µM (inactive)	< 4.10	< 4.10	> 79 µM (inactive)	< 4.10	< 4.10	–	COc1ccc(C(=O)NC2CC3CCCC(C2)N3CC(=O)Nc2ccccc2)cc1OC (configuration not stated)
> 79 µM (inactive)	< 4.10	< 4.10	> 79 µM (inactive)	< 4.10	< 4.10	> 79 µM (inactive)	< 4.10	< 4.10	–	COc1ccc(NC(=O)CN2C3CCCC2CC(NC(=O)c2ccc4c(c2)OCO4)C3)cc1 (configuration not stated)
> 79 µM (inactive)	< 4.10	< 4.10	> 79 µM (inactive)	< 4.10	< 4.10	> 79 µM (inactive)	< 4.10	< 4.10	–	O=C(CN1C2CCCC1CC(NC(=O)c1ccc3c(c1)OCO3)C2)Nc1ccc(F)cc1 (configuration not stated)
> 79 µM (inactive)	< 4.10	< 4.10	> 79 µM (inactive)	< 4.10	< 4.10	> 79 µM (inactive)	< 4.10	< 4.10	–	O=C(CN1C2CCCC1CC(NC(=O)c1ccc3c(c1)OCO3)C2)Nc1ccccc1 (configuration not stated)
> 79 µM (inactive)	< 4.10	< 4.10	> 79 µM (inactive)	< 4.10	< 4.10	> 79 µM (inactive)	< 4.10	< 4.10	–	O=C(CN1C2CCCC1CC(NC(=O)c1ccccc1)C2)Nc1ccccc1 (configuration not stated)
–	< 4.10	4.43	> 79 µM (inactive)	< 4.10	< 4.10	> 79 µM (inactive)	< 4.10	< 4.10	–	O=C(CN1C2CCCC1CC(NC(=O)c1ccc3c(c1)OCO3)C2)Nc1ccc(Cl)cc1 (configuration not stated)
> 79 µM (inactive)	< 4.10	< 4.10	> 79 µM (inactive)	< 4.10	< 4.10	> 79 µM (inactive)	< 4.10	< 4.10	–	COc1cccc(C(=O)NC2CC3CCCC(C2)N3CC(=O)Nc2ccc(F)cc2)c1 (configuration not stated)
